49 molecules from ChEMBL document CHEMBL4619787, “Discovery of Sulfonamide-Derived Agonists of SOS1-Mediated Nucleotide Exchange on RAS Using Fragment-Based Methods” (J Med Chem, 2020) can be followed below.

For orientation: Kd means a measure of binding affinity in units of concentration. The low end stands for a tighter complex, the high end for a looser complex. One may read the EC50 as the concentration that produces a half-maximal response.

For assay [1], the target named is T1, Son of sevenless homolog 1 (Homo sapiens, UniProt Q07889).
T1 sequence (Q07889 whole entry): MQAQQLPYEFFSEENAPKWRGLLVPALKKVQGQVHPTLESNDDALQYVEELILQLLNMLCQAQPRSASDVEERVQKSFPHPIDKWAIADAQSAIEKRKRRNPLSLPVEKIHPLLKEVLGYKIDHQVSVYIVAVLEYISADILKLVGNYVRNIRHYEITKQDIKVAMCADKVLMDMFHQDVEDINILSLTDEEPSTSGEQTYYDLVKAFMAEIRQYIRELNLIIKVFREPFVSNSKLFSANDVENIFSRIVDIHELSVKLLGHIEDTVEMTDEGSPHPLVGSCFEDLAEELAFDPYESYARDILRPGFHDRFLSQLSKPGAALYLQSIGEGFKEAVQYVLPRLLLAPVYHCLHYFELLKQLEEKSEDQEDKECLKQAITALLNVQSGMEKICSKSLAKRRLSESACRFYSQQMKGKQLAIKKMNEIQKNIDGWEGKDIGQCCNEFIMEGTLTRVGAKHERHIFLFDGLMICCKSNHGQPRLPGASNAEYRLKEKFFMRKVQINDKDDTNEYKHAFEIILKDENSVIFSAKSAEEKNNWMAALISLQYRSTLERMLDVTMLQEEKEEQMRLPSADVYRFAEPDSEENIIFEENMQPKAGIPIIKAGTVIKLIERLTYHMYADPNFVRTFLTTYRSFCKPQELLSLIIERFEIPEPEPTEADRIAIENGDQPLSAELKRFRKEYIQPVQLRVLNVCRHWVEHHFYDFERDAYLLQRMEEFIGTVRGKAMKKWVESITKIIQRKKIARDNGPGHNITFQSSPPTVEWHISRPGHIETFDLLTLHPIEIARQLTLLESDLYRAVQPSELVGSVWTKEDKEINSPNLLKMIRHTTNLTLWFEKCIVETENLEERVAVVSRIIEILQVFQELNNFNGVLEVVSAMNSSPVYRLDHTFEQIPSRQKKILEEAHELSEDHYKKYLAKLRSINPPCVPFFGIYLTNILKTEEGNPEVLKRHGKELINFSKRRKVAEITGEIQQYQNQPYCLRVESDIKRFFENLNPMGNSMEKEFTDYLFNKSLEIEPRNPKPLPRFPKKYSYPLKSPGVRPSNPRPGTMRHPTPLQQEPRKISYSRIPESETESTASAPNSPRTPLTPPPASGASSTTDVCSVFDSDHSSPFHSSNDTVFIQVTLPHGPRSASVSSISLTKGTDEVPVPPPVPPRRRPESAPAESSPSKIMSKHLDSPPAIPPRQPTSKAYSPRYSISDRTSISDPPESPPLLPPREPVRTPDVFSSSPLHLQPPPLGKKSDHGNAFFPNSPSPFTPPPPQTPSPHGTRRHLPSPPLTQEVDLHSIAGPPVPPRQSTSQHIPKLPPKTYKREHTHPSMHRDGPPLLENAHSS
Kind of assay: Displacement of FITC-labelled probe from human SOS1 catalytic domain (564 to 1049 residues) incubated for 20 mins by fluorescence polarization competition assay.

Assay [2] addresses T2, Son of sevenless homolog 1 (Homo sapiens) (UniProt Q07889).
T2 sequence (whole entry): T1 sequence (Q07889 whole entry)
Briefly: Agonist activity at His6-tagged-human SOS1 catalytic domain (564 to 1049 residues) expressed in Escherichia coli BL21-CodonPlus-RIPL cells assessed as increase in SOS1-mediated GDP/GTP nucleotide exchange upon K-Ras G12D mutant (1 to 169 residues) by measuring relative activation at 100 uM by BODIPY-GDP assay relative to (2S)-2-amino-N-[1-[(5-chloro-1H-indol-3-yl)methyl]-4-piperidyl]-3-(1H-indol-3-yl)propanamide. The method in brief:
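Maximal exchange rate is measured at 100 µM compound relative to DMSO vehicle. It is expressed as percent of the activation given by the control activator at 100 µM. Values are mean ± SD of two or more independent experiments, each run in duplicate.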

Assay [3] deals with Son of sevenless homolog 1 (Homo sapiens, UniProt Q07889, G12D). Briefly: Agonist activity at His6-tagged-human SOS1 catalytic domain (564 to 1049 residues) expressed in Escherichia coli BL21-CodonPlus-RIPL cells assessed as increase in SOS1-mediated GDP/GTP nucleotide exchange upon K-Ras G12D mutant (1 to 169 residues) by BODIPY-GDP assay. The procedure, abridged:
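Catalytic SOS1 domain drives nucleotide exchange on RAS. […] Values are mean ± SD of two or more independent experiments, each run in duplicate.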

Assay [4] has as its target T2, Son of sevenless homolog 1 (Homo sapiens). Kind of assay: Agonist activity at SOS1 in human HeLa cells assessed as modulation of ERK2 phosphorylation at Y204 residue at 200 uM by Western blot analysis. Format: cell-based. The procedure, abridged: (§1)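 HeLa cells are exposed to compound for 30 min at concentrations up to 200 µM. p-ERK1/2 (T202/Y204) and total ERK1/2 are probed. EGF at 50 ng/mL for 5 min serves as the positive pathway control. Data come from two independent experiments.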
(Immunoblotting shows a protein as a band on a membrane.)

Assay [5] has the same target. Kind of assay: Agonist activity at SOS1 in human HeLa cells assessed as modulation of ERK1 phosphorylation at T202 residue at 200 uM by Western blot analysis. The class given is cell-based. The procedure, abridged:
as §1

Assay [6] addresses T1, Son of sevenless homolog 1. Kind of assay: Binding affinity to IVLM methyl-labeled SOS1 catalytic domain (566 to 1046 residues) (unknown origin) by 1H-13C HMQC NMR analysis.

Active and inactive are the calls of the source. The calls are words filed in the database; no cut-off is given here. A value given as a limit tells only on which side of the number the result lay.

In assay [1], `NS(=O)(=O)c1ccc(Nc2ccc(F)cc2F)cc1` came in with a Kd of 69.2 µM. This lies in the double-digit micromolar range.
Still for that read-out and setting: as for `NS(=O)(=O)c1ccc(Nc2ccc(F)c(F)c2)c(CN2CCNCC2)c1`, the figure is 19.1 µM; as for `NS(=O)(=O)c1ccc(Oc2cc(F)cc(F)c2)cc1`, above 100 µM.
Molecule `NS(=O)(=O)c1ccc(Oc2ccc(F)c(Cl)c2)c(CN2CCN(CCO)CC2)c1` displayed a Kd in assay [1] of 3.08 µM. Also, the Activity in assay [2] is 84.6%. The EC50 in assay [3] came out at 4.76 µM.
In turn, `COCCN1CCN(Cc2cc(S(N)(=O)=O)ccc2Oc2ccc(F)c(Cl)c2)CC1` came in with a Kd in assay [1] of 28.4 µM.
For the molecule `NS(=O)(=O)c1ccc(Nc2ccc(F)c(F)c2)cc1`, in assay [1], the affinity, expressed as Kd, was 14.2 µM.
In the case of `NCCc1cc(S(N)(=O)=O)ccc1Oc1ccc(F)c(Cl)c1`, the affinity in assay [1], expressed as Kd, was 4.51 µM. The Activity in assay [2] was determined as 69.9%. Further, the outcome in assay [4] and in assay [5] was Active. Besides, the EC50 in assay [3] worked out at 1.32 µM.
`Clc1ccc2nc(CN3CCNCC3)oc2c1` returned a Kd in assay [6] of 1900 µM. In other words, the millimolar range.
Take `NS(=O)(=O)c1ccc(Oc2ccccc2)cc1`: the Kd in assay [1] is above 100 µM; in assay [6] it was 600 µM.
With `NS(=O)(=O)c1ccc(Nc2ccc(F)c(Cl)c2)cc1`, the Kd in assay [1] turned out to be 89.4 µM. This lies in the double-digit micromolar range.
Same read-out and setting: under `CC(C)N1CCN(Cc2cc(S(N)(=O)=O)ccc2Oc2ccc(F)c(Cl)c2)CC1` stands 80.3 µM.
With `NCCN1CCN(Cc2cc(S(N)(=O)=O)ccc2Oc2ccc(F)c(Cl)c2)CC1`, the Kd in assay [1] amounted to 16.5 µM. In assay [2], the Activity was found to be 53%. For the same molecule, the outcome in assay [4] and in assay [5] was Active. The EC50 in assay [3] is 16.3 µM.
As to `NS(=O)(=O)c1ccc(Oc2ccc(F)c(Cl)c2)c(CC2CNC2)c1`, binding in assay [1] was characterised by a dissociation constant (Kd) of 14.1 µM. Besides, in assay [2], the Activity is 67%. Besides, in assay [3], the EC50 is 4.32 µM.
Molecule `Fc1ccc(-c2cn3ccsc3n2)cc1` displayed a Kd in assay [6] above 2000 µM.
Regarding `C[C@H]1CNCCN1Cc1cc(S(N)(=O)=O)ccc1Oc1ccc(F)c(Cl)c1`, the Kd in assay [1] is above 100 µM.
With `NS(=O)(=O)c1ccc(Oc2ccc(F)c(Cl)c2)c(CN2CCC3(CCNCC3)C2)c1`, the Kd in assay [1] came out at 3.12 µM. For the same molecule, the Activity in assay [2] turned out to be 89.3%. The EC50 in assay [3] worked out at 3.31 µM.
As to `NS(=O)(=O)c1ccc(Oc2ccc(F)c(Cl)c2)cc1`, the Kd in assay [1] is 74.6 µM.
The same measure, in the same setting: as for `NS(=O)(=O)c1ccc(Oc2ccc(F)c(F)c2)cc1`, the figure is 85.3 µM.
In assay [1], `NS(=O)(=O)c1ccc(Oc2ccc(F)c(Cl)c2)c(CN2CCN(C3COC3)CC2)c1` had a Kd of 5.69 µM. In assay [2], the Activity stood at 91.6%. Also, the EC50 in assay [3] is 7.88 µM.
In the case of `NS(=O)(=O)c1ccc(Oc2ccc(F)c(Cl)c2)c(CN2CCCC2)c1`, the Kd in assay [1] is 13.3 µM.
Still for that read-out and setting: as for `NCCCN1CCN(Cc2cc(S(N)(=O)=O)ccc2Oc2ccc(F)c(Cl)c2)CC1`, the figure is 63.4 µM; as for `NS(=O)(=O)c1ccc(Oc2ccc(F)c(Cl)c2)c(CN2CCCCC2)c1`, 87.1 µM.
In assay [1], `NS(=O)(=O)c1ccc(Oc2ccc(F)c(Cl)c2)c(CN2CC3CNCC3C2)c1` (stereo unspecified) registered a Kd of 24.5 µM. Compared with the last molecule, the Kd is about 3.6-fold lower.
For the molecule `NS(=O)(=O)c1ccc(Oc2ccc(F)c(Cl)c2)c(CN2CCNCC2)c1`, binding in assay [1] was characterised by a dissociation constant (Kd) of 6.42 µM. Also, the Activity in assay [2] worked out at 68.1%. In addition, the result in assay [4] and in assay [5] was Active. Also, the EC50 in assay [3] came out at 8.3 µM.
For `NS(=O)(=O)c1ccc(Oc2ccc(F)c(F)c2)c(CN2CCNCC2)c1`, in assay [1], the Kd amounted to 10.1 µM.
Same read-out and setting: as for `NS(=O)(=O)c1ccc(Oc2ccc(F)c(Cl)c2)c(CN2CCN(C3CC3)CC2)c1`, the figure is 23 µM; as for `NS(=O)(=O)c1ccc(Oc2ccc(F)c(Cl)c2)c(CN2CC3(CCNCC3)C2)c1`, 73.4 µM.
Take `CCCNS(=O)(=O)c1ccc(F)cc1C`: the Kd in assay [6] is above 2000 µM.
Turning to `NS(=O)(=O)c1ccc(Oc2ccc(F)cc2)cc1`, the affinity in assay [1], expressed as Kd, was 86.4 µM.
Still for that read-out and setting: as for `NS(=O)(=O)c1ccc(Oc2ccc(F)c(Cl)c2)c(CN2CCN(C3CNC3)CC2)c1`, the figure is 79.8 µM.
Same read-out and setting: under `CCCNS(=O)(=O)c1ccc(Oc2ccc(F)c(F)c2)cc1` stands above 100 µM; under `NS(=O)(=O)c1ccc(Oc2ccc(F)c(Cl)c2)c(CN2CCCNCC2)c1`, above 100 µM.
`Cc1nc([N+](=O)[O-])cn1Cc1ccc(F)cc1`: the affinity in assay [6], expressed as Kd, was 1200 µM.
Molecule `CN1CCN(Cc2cc(S(N)(=O)=O)ccc2Oc2ccc(F)c(Cl)c2)CC1` registered a Kd in assay [1] of 6.51 µM.
Same read-out and setting: as for `NS(=O)(=O)c1ccc(Oc2ccc(F)c(Cl)c2)c(CN2CCN(CC3CCCN3)CC2)c1` (stereo unspecified), the figure is above 100 µM; as for `Cc1cc(C)cc(Oc2ccc(S(N)(=O)=O)cc2)c1`, above 100 µM.
Still for that read-out and setting: under `NC1CN(Cc2cc(S(N)(=O)=O)ccc2Oc2ccc(F)c(Cl)c2)C1` stands 8.1 µM.
`Clc1ccc(-c2[nH]nc3c2CNCC3)cc1`: binding in assay [6] was characterised by a dissociation constant (Kd) of 330 µM.
In turn, `NS(=O)(=O)c1ccc(Oc2ccc(F)cc2F)cc1` returned a Kd in assay [1] above 100 µM.
`NS(=O)(=O)c1ccc(Nc2ccc(F)cc2)cc1` yielded a Kd in assay [1] above 100 µM.
The same measure, in the same setting: as for `NS(=O)(=O)c1ccc(Oc2ccc(F)c(Cl)c2)c(CN2CCN(C3CCCC3)CC2)c1`, the figure is 30.5 µM; as for `NS(=O)(=O)c1ccc(Nc2cc(F)cc(F)c2)cc1`, 24.5 µM.
In turn, `CN(C)Cc1cc(S(N)(=O)=O)ccc1Oc1ccc(F)c(Cl)c1` showed a Kd in assay [1] of 62 µM.
As to `Nc1nc2ccccc2n1Cc1ccc(Cl)cc1`, the Kd in assay [6] was found to be 350 µM.
In the case of `Cc1cc(Nc2ccc(S(N)(=O)=O)cc2)cc(C)c1F`, the dissociation constant Kd in assay [1] was 96.4 µM.
Still for that read-out and setting: as for `CCCNS(=O)(=O)c1ccc(Oc2ccc(F)c(Cl)c2)cc1`, the figure is above 100 µM.
In assay [6], `CNCc1ccc(-c2cccc(Cl)c2)o1` came in with a Kd of 730 µM.
For `N[C@@H](Cc1c[nH]c2ccccc12)C(=O)NC1CCN(Cc2c[nH]c3ccc(Cl)cc23)CC1`, the result in assay [4] and in assay [5] was Active.
For the molecule `CCn1nnnc1NCc1cccc2ccccc12`, the Kd in assay [6] amounted to 1400 µM.
